“And” between values parts separate entries of the source, which are not always exact repeats. Equal values may be shown once.
System: Fibroblast
Test: Multiplex assay against human fibroblast
Format: toxicity, cell-based
Details: number of replicates 2
Outline: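 Cells were classed with CellPathfinder machine-learning gating, first as Hoechst high-intensity objects or normal cells, then (normal cells) as healthy, pyknosed or fragmented nuclei, and finally (pyknosed cells) as mitotic or apoptotic. Staining of live cells at seeding used Hoechst33342, BioTracker Green Microtubule Cytoskeleton Dye, MitoTracker Red and Annexin V Alexa Fluor 680, with imaging on a CQ1 microscope at 37°C and 5% CO2 after compound addition. Tubulin, mitochondrial-mass and membrane-permeability phenotypes are per cents of healthy-nucleus cells.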

[1] = 12 h, 1 µM, compound concentration 1 uM
[2] = 12 h, 10 µM, compound concentration 10 uM
[3] = 24 h, 1 µM, compound concentration 1 uM
[4] = 24 h, 10 µM, compound concentration 10 uM
[5] = 48 h, 1 µM, compound concentration 1 uM
[6] = 48 h, 10 µM, compound concentration 10 uM

SMILES: Cc1cc(C2CCCNC2)ccc1Nc1ncc(Br)c(NCc2cccc3c2C(C)(C)C(=O)N3)n1 (stereo unspecified)
- Population Apoptotic (%) [1]: 58% and 42%
- Population Fragmented Nuclei (%) [1]: 10%
- Population Healthy Nuclei (%) [1]: 61% and 64%
- Population Hoechst High Intensity Objects (%) [1]: 0%
- Population Membrane Permeable-Phenotype (%) [1]: 13% and 5%
- Population Mitochondria Different-Phenotype (%) [1]: 5% and 3%
- Population Mitotic Cells (%) [1]: 42% and 57%
- Population Normal (%) [1]: 99% and 100%
- Population Pyknosed Nuclei (%) [1]: 27% and 25%
- Population Tubulin-Different-Phenotype (%) [1]: 50% and 49%
- Total Cell Count [1]: 184 and 193
- Population Apoptotic (%) [2]: 40% and 38%
- Population Fragmented Nuclei (%) [2]: 29% and 27%
- Population Healthy Nuclei (%) [2]: 59% and 56%
- Population Hoechst High Intensity Objects (%) [2]: 1% and 0%
- Population Membrane Permeable-Phenotype (%) [2]: 9% and 11%
- Population Mitochondria Different-Phenotype (%) [2]: 2% and 5%
- Population Mitotic Cells (%) [2]: 60% and 61%
- Population Normal (%) [2]: 98% and 99%
- Population Pyknosed Nuclei (%) [2]: 10% and 15%
- Population Tubulin-Different-Phenotype (%) [2]: 82% and 69%
- Total Cell Count [2]: 382 and 328
- Population Apoptotic (%) [3]: 57% and 62%
- Population Fragmented Nuclei (%) [3]: 8% and 14%
- Population Healthy Nuclei (%) [3]: 71% and 60%
- Population Hoechst High Intensity Objects (%) [3]: 0%
- Population Membrane Permeable-Phenotype (%) [3]: 3% and 7%
- Population Mitochondria Different-Phenotype (%) [3]: 6% and 12%
- Population Mitotic Cells (%) [3]: 42% and 38%
- Population Normal (%) [3]: 100% and 99%
- Population Pyknosed Nuclei (%) [3]: 20% and 25%
- Population Tubulin-Different-Phenotype (%) [3]: 43% and 46%
- Total Cell Count [3]: 198 and 199
- Population Apoptotic (%) [4]: 65% and 74%
- Population Fragmented Nuclei (%) [4]: 17% and 10%
- Population Healthy Nuclei (%) [4]: 59% and 62%
- Population Hoechst High Intensity Objects (%) [4]: 1% and 0%
- Population Membrane Permeable-Phenotype (%) [4]: 7% and 2%
- Population Mitochondria Different-Phenotype (%) [4]: 21% and 31%
- Population Mitotic Cells (%) [4]: 34% and 25%
- Population Normal (%) [4]: 98% and 99%
- Population Pyknosed Nuclei (%) [4]: 22% and 27%
- Population Tubulin-Different-Phenotype (%) [4]: 86% and 79%
- Total Cell Count [4]: 279 and 234
- Population Apoptotic (%) [5]: 70% and 65%
- Population Fragmented Nuclei (%) [5]: 11% and 16%
- Population Healthy Nuclei (%) [5]: 73% and 63%
- Population Hoechst High Intensity Objects (%) [5]: 0%
- Population Membrane Permeable-Phenotype (%) [5]: 3%
- Population Mitochondria Different-Phenotype (%) [5]: 3% and 9%
- Population Mitotic Cells (%) [5]: 29% and 34%
- Population Normal (%) [5]: 100%
- Population Pyknosed Nuclei (%) [5]: 15% and 20%
- Population Tubulin-Different-Phenotype (%) [5]: 39% and 30%
- Total Cell Count [5]: 180 and 175
- Population Apoptotic (%) [6]: 93% and 96%
- Population Fragmented Nuclei (%) [6]: 11% and 16%
- Population Healthy Nuclei (%) [6]: 40% and 48%
- Population Hoechst High Intensity Objects (%) [6]: 6% and 2%
- Population Mitochondria Different-Phenotype (%) [6]: 53% and 52%
- Population Mitotic Cells (%) [6]: 6% and 3%
- Population Normal (%) [6]: 93% and 97%
- Population Pyknosed Nuclei (%) [6]: 48% and 34%
- Population Tubulin-Different-Phenotype (%) [6]: 83% and 78%
- Total Cell Count [6]: 164 and 169

SMILES: CC1(C)C(=O)N([C@H]2CCc3c(O)cccc32)c2nc(Nc3cccc(CN4CCCC4)c3)ncc21
- Population Apoptotic (%) [1]: 38% and 68%
- Population Fragmented Nuclei (%) [1]: 14% and 18%
- Population Healthy Nuclei (%) [1]: 75% and 64%
- Population Hoechst High Intensity Objects (%) [1]: 0%
- Population Membrane Permeable-Phenotype (%) [1]: 5%
- Population Mitochondria Different-Phenotype (%) [1]: 0% and 4%
- Population Mitotic Cells (%) [1]: 61% and 31%
- Population Normal (%) [1]: 100%
- Population Pyknosed Nuclei (%) [1]: 9% and 17%
- Population Tubulin-Different-Phenotype (%) [1]: 22% and 16%
- Total Cell Count [1]: 136 and 183
- Population Apoptotic (%) [2]: 77% and 80%
- Population Fragmented Nuclei (%) [2]: 22% and 20%
- Population Healthy Nuclei (%) [2]: 43% and 42%
- Population Hoechst High Intensity Objects (%) [2]: 1%
- Population Membrane Permeable-Phenotype (%) [2]: 9% and 4%
- Population Mitochondria Different-Phenotype (%) [2]: 16% and 12%
- Population Mitotic Cells (%) [2]: 22% and 20%
- Population Normal (%) [2]: 98%
- Population Pyknosed Nuclei (%) [2]: 33% and 37%
- Population Tubulin-Different-Phenotype (%) [2]: 67% and 54%
- Total Cell Count [2]: 150 and 191
- Population Apoptotic (%) [3]: 62% and 70%
- Population Fragmented Nuclei (%) [3]: 18% and 20%
- Population Healthy Nuclei (%) [3]: 67% and 64%
- Population Hoechst High Intensity Objects (%) [3]: 0%
- Population Membrane Permeable-Phenotype (%) [3]: 5% and 2%
- Population Mitochondria Different-Phenotype (%) [3]: 2% and 8%
- Population Mitotic Cells (%) [3]: 37% and 29%
- Population Normal (%) [3]: 99%
- Population Pyknosed Nuclei (%) [3]: 13% and 15%
- Population Tubulin-Different-Phenotype (%) [3]: 22% and 24%
- Total Cell Count [3]: 118 and 154
- Population Apoptotic (%) [4]: 95% and 93%
- Population Fragmented Nuclei (%) [4]: 25% and 22%
- Population Healthy Nuclei (%) [4]: 16%
- Population Hoechst High Intensity Objects (%) [4]: 0% and 1%
- Population Membrane Permeable-Phenotype (%) [4]: 7% and 8%
- Population Mitochondria Different-Phenotype (%) [4]: 21% and 33%
- Population Mitotic Cells (%) [4]: 4% and 6%
- Population Normal (%) [4]: 99% and 98%
- Population Pyknosed Nuclei (%) [4]: 58% and 61%
- Population Tubulin-Different-Phenotype (%) [4]: 46% and 79%
- Total Cell Count [4]: 176 and 153
- Population Apoptotic (%) [5]: 69% and 79%
- Population Fragmented Nuclei (%) [5]: 13% and 14%
- Population Healthy Nuclei (%) [5]: 61% and 52%
- Population Hoechst High Intensity Objects (%) [5]: 0%
- Population Membrane Permeable-Phenotype (%) [5]: 18% and 15%
- Population Mitochondria Different-Phenotype (%) [5]: 4% and 0%
- Population Mitotic Cells (%) [5]: 30% and 20%
- Population Normal (%) [5]: 100% and 99%
- Population Pyknosed Nuclei (%) [5]: 24% and 32%
- Population Tubulin-Different-Phenotype (%) [5]: 32% and 20%
- Total Cell Count [5]: 105 and 132
- Population Apoptotic (%) [6]: 97% and 95%
- Population Fragmented Nuclei (%) [6]: 15% and 19%
- Population Healthy Nuclei (%) [6]: 17%
- Population Hoechst High Intensity Objects (%) [6]: 2%
- Population Membrane Permeable-Phenotype (%) [6]: 14% and 20%
- Population Mitochondria Different-Phenotype (%) [6]: 28% and 40%
- Population Mitotic Cells (%) [6]: 2% and 4%
- Population Normal (%) [6]: 97%
- Population Pyknosed Nuclei (%) [6]: 67% and 62%
- Population Tubulin-Different-Phenotype (%) [6]: 61% and 64%
- Total Cell Count [6]: 126 and 145

Reference: ChEMBL document CHEMBL5303300, “EUbOPEN Chemogenomics Library - Multiplex” (2023)
